Activity calls are given as the source filed them. No cut-off for these calls is given here.
Tests used:
[1] = target: T1, CYP1A2 (Homo sapiens, UniProt P05177); test: Inhibition of CYP1A2 in human microsomes at 10 uM using phenacetin as substrate preincubated for 5 mins followed by NADPH addition measured 20 mins relative to control; assay type: ADME; settings: probe phenacetin, read-out: TDI
T1 sequence (P05177 whole entry): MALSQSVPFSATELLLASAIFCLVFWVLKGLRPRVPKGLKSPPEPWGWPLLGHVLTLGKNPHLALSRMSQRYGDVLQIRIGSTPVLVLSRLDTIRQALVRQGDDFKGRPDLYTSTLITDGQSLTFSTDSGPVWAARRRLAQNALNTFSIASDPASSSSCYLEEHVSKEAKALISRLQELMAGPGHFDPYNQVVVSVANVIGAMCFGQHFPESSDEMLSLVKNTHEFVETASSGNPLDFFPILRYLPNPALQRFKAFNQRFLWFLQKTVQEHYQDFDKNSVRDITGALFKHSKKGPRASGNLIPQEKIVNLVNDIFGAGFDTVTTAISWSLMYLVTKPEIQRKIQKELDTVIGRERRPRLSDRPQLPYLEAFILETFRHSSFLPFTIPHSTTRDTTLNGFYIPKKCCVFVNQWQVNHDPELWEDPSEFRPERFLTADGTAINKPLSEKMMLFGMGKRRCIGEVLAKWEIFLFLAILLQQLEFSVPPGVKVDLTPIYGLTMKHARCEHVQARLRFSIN
Summary of the method: (§1)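 Pooled human microsomes (0.2 mg/mL) in 100 mM phosphate pH 7.4 with a probe cocktail: midazolam 10 µM, dextromethorphan 10 µM, diclofenac 20 µM, phenacetin 100 µM, mephenytoin 100 µM. Test compound was 10 µM; organic solvent was under 1%. After 5 min preincubation at 37 °C, 1 mmol/L NADPH was added and the reaction ran 20 min, keeping substrate conversion below 20%. Metabolite formation was expressed relative to PBS control.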

[2] = target: T2, Cytochrome P450 3A4 (Homo sapiens, UniProt P08684); test: (§2) Time-dependent inhibition of CYP3A4 in human microsomes at 10 uM using midazolam as substrate preincubated for 5 mins followed by NADPH addition measured 20 mins relative to control; assay type: ADME; settings: microsomes, 20 min, 10 µM
[3] = target: T3, Cytochrome P450 2C19 (Homo sapiens, UniProt P33261); test: (§3) […] of CYP2C19 in human microsomes at 10 uM using mephenytoin as substrate preincubated for 5 mins followed by NADPH addition measured 20 mins relative to control; assay type: ADME; settings: microsomes, 20 min, 10 µM
[4] = target: T4, Cytochrome P450 2D6 (Homo sapiens, UniProt P10635); test: (§4) […] of CYP2D6 in human microsomes at 10 uM using dextromethorphan as substrate preincubated for 5 mins followed by NADPH addition measured 20 mins relative to control; assay type: ADME; settings: microsomes, 20 min, 10 µM
[5] = target: T1, CYP1A2; test: (§5) Time-dependent inhibition of CYP1A2 in human microsomes at 10 uM using phenacetin as substrate preincubated for 5 mins followed by NADPH addition measured 20 mins relative to control; assay type: ADME; settings: human microsomes, probe phenacetin, read-out: TDI
[6] = target: T5, cAMP and cAMP-inhibited cGMP 3',5'-cyclic phosphodiesterase 10A (Homo sapiens, UniProt Q9Y233); test: Inhibition of recombinant human N-terminal GST-tagged PDE10A1 (2 to 789 residues) expressed in baculovirus infected Sf9 cells using fluorescein-labeled cAMP as substrate preincubated for 15 mins followed by substrate addition measured after 30 mins by IMAP fluorescence polarization assay
Summary of the method: (§6)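 Recombinant PDE4A1A, PDE2A1 or PDE10A1 was incubated with compound (1% DMSO, duplicate) for 15 min at RT. Fluorescein-cAMP was then added for 30 min at RT, and the reaction was stopped with IMAP binding reagent (1 h, dark). FP was read at Ex485/Em535. Inhibition was set against no-enzyme and DMSO controls. IC50 came from a four-parameter logistic fit; values are the mean of at least two measurements.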

[7] = target: T6, CYP2C9 (Homo sapiens, UniProt P11712); test: (§7) Inhibition of CYP2C9 in human microsomes at 10 uM using diclofenac as substrate preincubated for 5 mins followed by NADPH addition measured 20 mins relative to control; assay type: ADME; settings: human microsomes, probe diclofenac, read-out: TDI; summary of the method: as §1
[8] = target: T7, Cytochrome P450 2C9 (Homo sapiens, UniProt P11712); test: (§8) […] of CYP2C9 in human microsomes at 10 uM using diclofenac as substrate preincubated for 5 mins followed by NADPH addition measured 20 mins relative to control; assay type: ADME; settings: microsomes, 20 min, 10 µM
[9] = Half life in mouse liver microsomes at 1 uM preincubated for 5 mins followed by NADPH addition measured up to 30 mins by LC-MS/MS analysis; assay type: ADME, microsome
Summary of the method: (§9)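 Liver microsomes (0.5 mg/mL) plus 1 µM compound were preincubated 5 min at 37 °C in 0.1 M phosphate buffer pH 7.4 containing EDTA and MgCl₂. NADPH started the reaction. Samples at 0, 5, 10 and 30 min were quenched with cold acetonitrile containing tinidazole internal standard and centrifuged. Parent remaining was quantified by LC/MS/MS.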

[10] = target: T5, cAMP and cAMP-inhibited cGMP 3',5'-cyclic phosphodiesterase 10A; test: Inhibition of recombinant human N-terminal GST-tagged PDE10A1 (2 to 789 residues) expressed in baculovirus infected Sf9 cells at 5 uM using fluorescein-labeled cAMP as substrate preincubated for 15 mins followed by substrate addition measured after 30 mins by IMAP fluorescence polarization assay relative to control; summary of the method: as §6
[11] = target: T8, CYP2C19 (Homo sapiens, UniProt P33261); test: (§10) Inhibition of CYP2C19 in human microsomes at 10 uM using mephenytoin as substrate preincubated for 5 mins followed by NADPH addition measured 20 mins relative to control; assay type: ADME; settings: human microsomes, probe mephenytoin, read-out: TDI; summary of the method: as §1
[12] = Half life in human liver microsomes at 1 uM preincubated for 5 mins followed by NADPH addition measured up to 30 mins by LC-MS/MS analysis; assay type: ADME, microsome; summary of the method: as §9
[13] = target: T9, CYP2D6 (Homo sapiens, UniProt P10635); test: (§11) Inhibition of CYP2D6 in human microsomes at 10 uM using dextromethorphan as substrate preincubated for 5 mins followed by NADPH addition measured 20 mins relative to control; assay type: ADME; settings: human microsomes, probe dextromethorphan, read-out: TDI; summary of the method: as §1
[14] = target: T2, Cytochrome P450 3A4; test: (§12) Inhibition of CYP3A4 in human microsomes at 10 uM using midazolam as substrate preincubated for 5 mins followed by NADPH addition measured 20 mins relative to control; assay type: ADME; settings: microsomes, 20 min, 10 µM; summary of the method: as §1
[15] = target: T10, CYP3A4 (Homo sapiens, UniProt P08684); test: as §2; assay type: ADME; settings: human microsomes, probe midazolam, read-out: TDI
[16] = tested on: Rattus norvegicus; test: Antipsychotic activity in Sprague-Dawley rat assessed as inhibition of PCP-induced prepulse inhibition deficit at 50 mg/kg, po pretreated for 30 mins followed by PCP addition measured after 5 mins to 10 mins; assay type: functional, organism-based
Summary of the method: (§13)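 Male SD rats (200-250 g) were dosed p.o. in saline with 0.5% Tween 80 and 0.2% CMC-sodium, 30 min before PCP 5 mg/kg i.p. Acoustic startle PPI was tested in startle chambers 5-10 min after PCP. Startle magnitude was the mean of pulse-alone trials. n = 11-16 per group; mean ± SEM; ANOVA with post hoc tests.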

[17] = target: T11, Cytochrome P450 1A2 (Homo sapiens, UniProt P05177); test: as §5; assay type: ADME; settings: microsomes, 20 min, 10 µM
T11 sequence (P05177 whole entry): T1 sequence (P05177 whole entry)

[18] = tested on: Rattus norvegicus; test: Antipsychotic activity in Sprague-Dawley rat assessed as inhibition of PCP-induced hyperlocomotion at 50 mg/kg, po pretreated for 30 mins followed by PCP addition measured after 5 mins for 1.5 hrs by open field test; assay type: functional, organism-based
Summary of the method: (§14)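 Male SD rats (200-250 g), acclimated at least 1 week. Drug was given p.o. in sterile saline with 0.5% Tween 80 and 0.2% CMC-sodium, 30 min before PCP 5 mg/kg i.p. Rats were placed in a 40×40×45 cm open-field arena 5 min after PCP and video-tracked for 90 min. Read-out was total distance travelled, reported as mean ± SEM.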

[19] = target: T6, CYP2C9; test: as §8; assay type: ADME; settings: human microsomes, probe diclofenac, read-out: TDI
[20] = target: PDE2A1 (Homo sapiens, UniProt O00408); test: Inhibition of recombinant human N-terminal FLAG-tagged PDE2A1 (2 to 941 residues) expressed in baculovirus infected Sf9 cells at 1 uM using fluorescein-labeled cAMP as substrate preincubated for 15 mins followed by substrate addition measured after 30 mins by IMAP fluorescence polarization assay relative to control; settings: probe fluorescein-labeled cAMP; summary of the method: as §6
[21] = tested on: Rattus norvegicus; test: Antipsychotic activity in Sprague-Dawley rat assessed as inhibition of PCP-induced hyperlocomotion at 10 mg/kg, po pretreated for 30 mins followed by PCP addition measured after 5 mins for 1.5 hrs by open field test; assay type: functional, organism-based; summary of the method: as §14
[22] = target: T10, CYP3A4; test: as §12; assay type: ADME; settings: human microsomes, probe midazolam, read-out: TDI; summary of the method: as §1
[23] = tested on: Rattus norvegicus; test: Antipsychotic activity in Sprague-Dawley rat assessed as inhibition of PCP-induced prepulse inhibition deficit at 10 mg/kg, po pretreated for 30 mins followed by PCP addition measured after 5 mins to 10 mins; assay type: functional, organism-based; summary of the method: as §13
[24] = target: T3, Cytochrome P450 2C19; test: as §10; assay type: ADME; settings: microsomes, 20 min, 10 µM; summary of the method: as §1
[25] = target: T8, CYP2C19; test: as §3; assay type: ADME; settings: human microsomes, probe mephenytoin, read-out: TDI
[26] = target: T9, CYP2D6; test: as §4; assay type: ADME; settings: human microsomes, probe dextromethorphan, read-out: TDI
[27] = target: T7, Cytochrome P450 2C9; test: as §7; assay type: ADME; settings: microsomes, 20 min, 10 µM; summary of the method: as §1
[28] = target: T4, Cytochrome P450 2D6; test: as §11; assay type: ADME; settings: microsomes, 20 min, 10 µM; summary of the method: as §1

T9 sequence (P10635 whole entry): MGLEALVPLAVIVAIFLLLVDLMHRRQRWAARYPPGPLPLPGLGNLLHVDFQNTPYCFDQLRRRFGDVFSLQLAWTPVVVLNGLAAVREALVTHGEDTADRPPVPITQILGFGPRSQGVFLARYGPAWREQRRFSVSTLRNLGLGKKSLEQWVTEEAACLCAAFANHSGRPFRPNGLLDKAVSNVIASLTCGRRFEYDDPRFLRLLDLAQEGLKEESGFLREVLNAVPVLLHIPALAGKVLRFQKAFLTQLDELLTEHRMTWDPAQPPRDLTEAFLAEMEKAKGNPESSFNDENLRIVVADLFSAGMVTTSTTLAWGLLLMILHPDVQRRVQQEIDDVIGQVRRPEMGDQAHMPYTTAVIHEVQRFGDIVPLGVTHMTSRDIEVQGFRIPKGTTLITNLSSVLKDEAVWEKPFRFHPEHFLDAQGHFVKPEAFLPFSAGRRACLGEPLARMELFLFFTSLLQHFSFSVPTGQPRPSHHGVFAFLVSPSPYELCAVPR
T4 sequence (P10635 whole entry): as above
T10 sequence (P08684 whole entry): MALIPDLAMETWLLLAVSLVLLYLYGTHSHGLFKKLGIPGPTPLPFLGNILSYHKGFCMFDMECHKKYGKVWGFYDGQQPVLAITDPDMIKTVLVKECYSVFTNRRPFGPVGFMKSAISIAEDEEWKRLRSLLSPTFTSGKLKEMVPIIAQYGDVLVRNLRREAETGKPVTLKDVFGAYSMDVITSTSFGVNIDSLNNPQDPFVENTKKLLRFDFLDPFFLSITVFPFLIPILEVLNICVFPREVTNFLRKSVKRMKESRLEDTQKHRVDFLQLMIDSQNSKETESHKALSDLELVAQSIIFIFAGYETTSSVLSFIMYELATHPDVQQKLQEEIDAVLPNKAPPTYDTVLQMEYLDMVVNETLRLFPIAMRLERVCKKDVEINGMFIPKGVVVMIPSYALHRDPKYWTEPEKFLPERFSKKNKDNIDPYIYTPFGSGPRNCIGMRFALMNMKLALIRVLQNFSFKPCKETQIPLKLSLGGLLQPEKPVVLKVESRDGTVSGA
T2 sequence (P08684 whole entry): as above
T7 sequence (P11712 whole entry): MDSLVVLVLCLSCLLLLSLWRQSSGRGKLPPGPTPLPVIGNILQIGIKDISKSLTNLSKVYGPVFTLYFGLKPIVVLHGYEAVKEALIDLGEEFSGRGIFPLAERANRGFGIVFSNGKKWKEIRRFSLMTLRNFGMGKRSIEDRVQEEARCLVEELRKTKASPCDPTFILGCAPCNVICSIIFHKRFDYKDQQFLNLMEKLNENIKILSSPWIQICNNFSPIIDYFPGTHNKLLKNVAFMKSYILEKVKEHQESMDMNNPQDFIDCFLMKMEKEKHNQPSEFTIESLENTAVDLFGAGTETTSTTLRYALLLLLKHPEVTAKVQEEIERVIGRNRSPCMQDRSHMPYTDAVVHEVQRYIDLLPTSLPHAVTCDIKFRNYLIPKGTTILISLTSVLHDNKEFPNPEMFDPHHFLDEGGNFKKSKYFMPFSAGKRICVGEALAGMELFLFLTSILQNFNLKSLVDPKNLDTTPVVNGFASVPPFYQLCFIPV
T6 sequence (P11712 whole entry): as above
T8 sequence (P33261 whole entry): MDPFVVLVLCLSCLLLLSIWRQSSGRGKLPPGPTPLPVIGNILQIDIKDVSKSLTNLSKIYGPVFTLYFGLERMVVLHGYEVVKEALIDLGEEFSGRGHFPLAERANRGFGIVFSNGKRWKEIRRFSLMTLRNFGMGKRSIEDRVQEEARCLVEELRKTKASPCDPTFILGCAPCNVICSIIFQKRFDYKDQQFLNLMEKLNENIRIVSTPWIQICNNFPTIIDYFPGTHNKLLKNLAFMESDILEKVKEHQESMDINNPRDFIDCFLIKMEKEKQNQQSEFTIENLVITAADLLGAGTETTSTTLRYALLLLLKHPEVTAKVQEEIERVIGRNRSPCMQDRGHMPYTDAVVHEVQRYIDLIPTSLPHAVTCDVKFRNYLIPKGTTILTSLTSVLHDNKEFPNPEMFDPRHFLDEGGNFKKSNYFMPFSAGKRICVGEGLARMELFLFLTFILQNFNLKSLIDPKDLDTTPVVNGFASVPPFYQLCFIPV
T3 sequence (P33261 whole entry): as above
Sequence of PDE2A1 (O00408 whole entry, the tested form may be a part): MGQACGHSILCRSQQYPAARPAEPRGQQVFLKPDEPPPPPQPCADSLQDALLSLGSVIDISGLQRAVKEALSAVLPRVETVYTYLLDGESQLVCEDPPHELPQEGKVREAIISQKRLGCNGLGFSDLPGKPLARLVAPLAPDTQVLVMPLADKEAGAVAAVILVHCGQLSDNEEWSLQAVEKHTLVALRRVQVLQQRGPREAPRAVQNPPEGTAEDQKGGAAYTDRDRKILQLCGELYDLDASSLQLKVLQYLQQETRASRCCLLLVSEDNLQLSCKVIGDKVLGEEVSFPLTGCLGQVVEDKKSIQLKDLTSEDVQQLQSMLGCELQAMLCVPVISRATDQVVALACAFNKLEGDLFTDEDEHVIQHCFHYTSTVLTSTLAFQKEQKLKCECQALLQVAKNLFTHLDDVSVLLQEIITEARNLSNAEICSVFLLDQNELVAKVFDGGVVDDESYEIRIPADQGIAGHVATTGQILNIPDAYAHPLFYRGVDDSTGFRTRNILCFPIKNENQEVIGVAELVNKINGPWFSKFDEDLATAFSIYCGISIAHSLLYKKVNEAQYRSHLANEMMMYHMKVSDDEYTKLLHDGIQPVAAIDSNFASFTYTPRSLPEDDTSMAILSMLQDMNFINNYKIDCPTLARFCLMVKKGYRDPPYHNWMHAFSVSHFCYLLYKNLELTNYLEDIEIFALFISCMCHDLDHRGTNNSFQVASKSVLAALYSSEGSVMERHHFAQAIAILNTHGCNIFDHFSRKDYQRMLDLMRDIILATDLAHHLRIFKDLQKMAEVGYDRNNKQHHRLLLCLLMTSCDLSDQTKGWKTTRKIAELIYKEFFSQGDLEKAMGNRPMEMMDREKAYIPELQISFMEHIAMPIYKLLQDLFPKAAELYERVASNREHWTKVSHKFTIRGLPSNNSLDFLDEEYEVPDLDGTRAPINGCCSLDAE
T5 sequence (Q9Y233 whole entry, the tested form may be a part): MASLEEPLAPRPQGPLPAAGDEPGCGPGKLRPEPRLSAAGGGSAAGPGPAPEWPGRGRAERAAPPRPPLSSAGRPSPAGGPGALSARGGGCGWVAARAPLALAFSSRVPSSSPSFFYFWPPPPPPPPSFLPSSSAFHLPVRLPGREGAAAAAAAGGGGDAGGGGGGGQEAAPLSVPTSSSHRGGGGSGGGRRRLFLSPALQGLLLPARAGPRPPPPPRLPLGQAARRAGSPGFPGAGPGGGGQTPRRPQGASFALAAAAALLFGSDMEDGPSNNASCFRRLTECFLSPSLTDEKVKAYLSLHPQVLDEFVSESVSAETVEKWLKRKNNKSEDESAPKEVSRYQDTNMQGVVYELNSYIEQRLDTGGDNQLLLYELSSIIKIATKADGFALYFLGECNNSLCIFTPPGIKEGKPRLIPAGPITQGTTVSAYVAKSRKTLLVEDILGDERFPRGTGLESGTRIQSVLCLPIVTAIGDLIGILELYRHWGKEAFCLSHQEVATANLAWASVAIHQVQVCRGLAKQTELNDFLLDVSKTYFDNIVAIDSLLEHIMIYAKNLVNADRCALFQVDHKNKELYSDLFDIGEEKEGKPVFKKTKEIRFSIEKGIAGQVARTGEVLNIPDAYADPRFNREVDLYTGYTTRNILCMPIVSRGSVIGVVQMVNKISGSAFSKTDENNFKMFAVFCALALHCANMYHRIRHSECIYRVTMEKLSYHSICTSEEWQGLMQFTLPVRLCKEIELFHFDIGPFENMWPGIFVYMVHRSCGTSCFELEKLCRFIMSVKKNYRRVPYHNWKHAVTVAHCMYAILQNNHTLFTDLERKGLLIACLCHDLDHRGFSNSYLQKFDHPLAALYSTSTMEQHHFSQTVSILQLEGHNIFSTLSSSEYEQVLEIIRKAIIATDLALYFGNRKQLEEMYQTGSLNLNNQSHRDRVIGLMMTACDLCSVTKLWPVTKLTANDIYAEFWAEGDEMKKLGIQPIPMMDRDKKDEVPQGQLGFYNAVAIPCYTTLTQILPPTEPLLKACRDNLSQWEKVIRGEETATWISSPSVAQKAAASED

Structure (SMILES) | inhibition at 20 min, 10 µM [1] [%] | TDI [2] | TDI [3] | TDI [4] | inhibition at 20 min, 10 µM [5] [%] | IC50 [6] [µM] | inhibition at 20 min, 10 µM [7] [%] | TDI [8] | half-life at 1 µM [9] [min] | inhibition [10] [%] | inhibition at 20 min, 10 µM [11] [%] | half-life at 1 µM [12] [min] | inhibition at 20 min, 10 µM [13] [%] | inhibition at 20 min, 10 µM [15] [%] | TDI [17] | inhibition at 20 min, 10 µM [19] [%] | inhibition at 0.5 h, 1 µM [20] [%] | inhibition at 20 min, 10 µM [22] [%] | inhibition at 20 min, 10 µM [25] [%] | inhibition at 20 min, 10 µM [26] [%] | other results
Cc1ccc(-c2ccc(Cn3cnc4c(N5CCOCC5)ncnc43)cc2)cc1 | 12 | Not Active | Not Active | Not Active | 20 | 0.075 | 30 | Not Active | 49.5 | 97 | 44 | 22.4 | 6 |  |  |  |  |  |  |  | TDI [14]: Not Active
Cc1nc2c(N3CCOCC3)ncnc2n1Cc1ccc(-c2ccccc2Cl)cc1 | 15 |  | Not Active | Not Active |  | 0.038 | 52 |  | 17.8 | 98 | 65 | 43.3 | 22 | 50 | Not Active | 10 | 29 | 9 |  |  | inhibition [16]: inactive; inhibition [18]: inactive; inhibition [21]: Active; inhibition [23]: inactive
COc1ccc(-c2ccc(CNc3c(C)nc4c(N5CCOCC5)nccn34)cc2)cc1OC | 29 | Not Active | Not Active | Not Active |  | 0.452 | 41 | Not Active | 12.8 | 92 |  | 18.2 | 24 |  | Not Active |  | 5 | 42 |  |  | TDI [24]: Not Active
Cc1nc2c(N3CCOCC3)ncnc2n1Cc1ccc(-c2cncnc2)cc1 | 12 |  |  |  | 10 | 0.076 |  | Not Active | 69.3 | 97 |  | 49.5 |  | 20 |  |  | 4 | 22 | 90 | 30 | inhibition [16]: inactive; TDI [27]: Not Active; inhibition [18]: inactive; TDI [24]: Not Active; TDI [28]: Not Active; inhibition [21]: Active; inhibition [23]: Active
Cc1cc(-c2ccc(Cn3c(C)nc4c(N5CCOCC5)ncnc43)cc2)ccn1 | 34 | Not Active |  |  | 30 | 0.056 | 18 |  | 23.9 | 98 | 21 | 18.2 | 6 |  |  | 10 |  | 12 | 70 | 60 | 
Cc1nc2c(N3CCOCC3)ncnc2n1Cc1ccc(-c2cnn(C)c2)cc1 | 21 | Not Active |  |  |  | 0.068 | 10 |  | 99 | 96 | 22 | 231 | 7 |  | Not Active | 40 |  | 40 | 80 | 20 | 

Source: ChEMBL document CHEMBL4020742, “Design and optimization of purine derivatives as in vivo active PDE10A inhibitors” (Bioorg Med Chem, 2017)
